Measured values as given in ChEMBL document CHEMBL1124929, “Indolo[2,1-a]isoquinolines. Syntheses, steroid hormone receptor binding affinities, and cytostatic activity” (1990).

Experiments:
[1] = target: Estrogen receptor (Bos taurus) (UniProt Q9XSB5+P49884); assay: Relative binding affinity(RBA) for 50% displacement of [3H]-estradiol from Estrogen receptor compared to 17-beta-estradiol; format: protein assay
In short: (§1)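 Receptor source was calf uterine cytosol (105000g supernatant, 3 mg/mL protein in assay). Buffers were Tris/EDTA pH 7.4, with NaN₃ for ER, molybdate/glycerol for AR, and sucrose for PR. Tracers were 1 nM [³H]estradiol, [³H]mibolerone or [³H]Org 2058. Incubation was at 0–4 °C for 16 h (ER) or 2 h (AR, PR), with 4–6 competitor concentrations. Nonspecific binding used 2 µM of the unlabeled hormone. Separation was by dextran-coated charcoal. RBA is the ratio of IC50 values for hormone and compound ×100, mean of two triplicate experiments.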

[2] = target: T1, Androgen Receptor (Bos taurus) (UniProt Q5EM59); assay: Relative binding affinity(RBA) for 50% displacement of [3H]mibolerone from Androgen receptor compared to testorone; in short: as §1
T1 sequence (whole entry): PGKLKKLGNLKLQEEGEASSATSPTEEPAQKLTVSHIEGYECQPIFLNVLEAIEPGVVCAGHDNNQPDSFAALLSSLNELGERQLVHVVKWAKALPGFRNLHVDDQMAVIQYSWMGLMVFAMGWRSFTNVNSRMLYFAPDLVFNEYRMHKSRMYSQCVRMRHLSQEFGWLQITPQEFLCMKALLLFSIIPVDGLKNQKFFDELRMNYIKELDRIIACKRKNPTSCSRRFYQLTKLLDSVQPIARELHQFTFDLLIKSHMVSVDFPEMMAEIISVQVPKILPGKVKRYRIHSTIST

[3] = target: T2, Estrogen receptor (Mus musculus) (UniProt O08537+P19785); assay: (§2) Estrogenic activity in uterotrophic assay in immature mice at 2 ug subcutaneous dose; format: functional
In short: (§3)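 Immature female NMRI mice, 20 days old, in groups of 6-10, were dosed sc once daily for three consecutive days. Compounds were given in PEG/0.9% saline 1:1; vehicle controls were included. Animals were killed 24 h after the last dose. Uteri were fixed in Bouin solution and the effect was taken as uterine dry weight (mg)/body weight (g) ×100, given as mean ± SD.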

[4] = target: T2, Estrogen receptor (Mus musculus); assay: (§4) Estrogenic activity in uterotrophic assay in immature mice at 10.0 ug subcutaneous dose; format: functional; in short: as §3
[5] = system: MCF7; assay: Effect on hormone-dependent MCF-7 human breast cancer cell proliferation at 1x10E-5 M; format: functional
In short: (§5)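 Cells were plated at about 2 × 10⁴ per well in six-well dishes. MCF-7 cells were grown in modified improved MEM with 5% NCS, switched to charcoal-treated NCS two weeks before the test, and exposed for 5 days with a re-dose on day 4. MDA-MB 231 cells were grown in McCoy 5a with 10% NCS and exposed for 2 days. Compounds were given 1 day after plating in 0.1% DMSO, with DMSO-matched controls. Read-out was cell number as % T/C, mean of three experiments with six dishes.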

[6] = target: T2, Estrogen receptor (Mus musculus); assay: (§6) Estrogenic activity in uterotrophic assay in immature mice at 50.0 ug subcutaneous dose; format: functional; in short: as §3
[7] = system: MDA-MB-231; assay: Cytostatic effect on hormone-independent MDA-MB 231 human breast cancer cell proliferation at5x10E-6M; format: functional; in short: as §5
[8] = organism: Bos taurus; assay: Relative binding affinity(RBA) as ratio of progesterone and compound required to displace [3H]-org 2058 binding to Progesterone receptor by 50%; in short: as §1
[9] = target: T2, Estrogen receptor (Mus musculus); assay: (§7) Estrogenic activity in uterotrophic assay in immature mice at 250 ug subcutaneous dose; format: functional; in short: as §3
[10] = system: MCF7; assay: Effect on hormone-dependent MCF-7 human breast cancer cell proliferation at 5x10E-6M; format: functional; in short: as §5
[11] = system: MDA-MB-231; assay: Effect on [3H]thymidine incorporation into MDA-MB 231 human breast cancer cells at 5x10E-6M; format: functional
In short: (§8)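 Cells were seeded at ~2 × 10⁴ per well, treated from the next day in 0.1% DMSO, with DMSO controls. MCF-7 cells were held in charcoal-stripped NCS for 2 weeks, treated for 5 days and re-dosed on day 4. MDA-MB 231 cells were grown in McCoy 5a/10% NCS and treated for 2 days. At the end, 1 µCi [³H]thymidine per well was added for 2 h. Result is % T/C, mean of three experiments × six dishes.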

[12] = system: MDA-MB-231; assay: Cytostatic effect on hormone-independent MDA-MB 231 human breast cancer cell proliferation at 1x10E-5 M; format: functional; in short: as §5
[13] = target: T2, Estrogen receptor (Mus musculus); assay: as §2; format: functional; in short: as §3; remark: listed apart in the source
[14] = system: MDA-MB-231; assay: Effect on [3H]thymidine incorporation into MDA-MB 231 human breast cancer cells at 1x10E-5 M; format: functional; in short: as §8
[15] = system: MDA-MB-231; assay: Cytostatic effect on hormone-independent MDA-MB 231 human breast cancer cell proliferation at 1x10E-6M; format: functional; in short: as §5
[16] = target: T2, Estrogen receptor (Mus musculus); assay: Inhibition of 0.4 ug estrone-stimulated uterine growth in mice at 2 ug subcutaneous dose; format: functional
In short: (§9)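 Immature 20-day-old female NMRI mice received sc injections on three consecutive days. Each injection held 0.4 µg estrone plus the compound in PEG/saline 1:1. […] Significance was tested by Mann-Whitney U test.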

[17] = target: T2, Estrogen receptor (Mus musculus); assay: Inhibition of 0.4 ug estrone-stimulated uterine growth in mice at 50.0 ug subcutaneous dose; format: functional; in short: as §9
[18] = system: MCF7; assay: Effect on [3H]thymidine incorporation into MCF-7 human breast cancer cells at 5x10E-6M; format: functional; in short: as §8
[19] = target: T2, Estrogen receptor (Mus musculus); assay: Inhibition of 0.4 ug estrone-stimulated uterine growth in mice at 250 ug subcutaneous dose; format: functional; in short: as §9
[20] = target: T3, Androgen receptor (Mus musculus) (UniProt P19091); assay: Relative effect on seminal vesicle weight in adult and castrated mice supplemented with 0.3 mg TP at 1000 ug dose; format: functional, tissue-based
T3 sequence (whole entry): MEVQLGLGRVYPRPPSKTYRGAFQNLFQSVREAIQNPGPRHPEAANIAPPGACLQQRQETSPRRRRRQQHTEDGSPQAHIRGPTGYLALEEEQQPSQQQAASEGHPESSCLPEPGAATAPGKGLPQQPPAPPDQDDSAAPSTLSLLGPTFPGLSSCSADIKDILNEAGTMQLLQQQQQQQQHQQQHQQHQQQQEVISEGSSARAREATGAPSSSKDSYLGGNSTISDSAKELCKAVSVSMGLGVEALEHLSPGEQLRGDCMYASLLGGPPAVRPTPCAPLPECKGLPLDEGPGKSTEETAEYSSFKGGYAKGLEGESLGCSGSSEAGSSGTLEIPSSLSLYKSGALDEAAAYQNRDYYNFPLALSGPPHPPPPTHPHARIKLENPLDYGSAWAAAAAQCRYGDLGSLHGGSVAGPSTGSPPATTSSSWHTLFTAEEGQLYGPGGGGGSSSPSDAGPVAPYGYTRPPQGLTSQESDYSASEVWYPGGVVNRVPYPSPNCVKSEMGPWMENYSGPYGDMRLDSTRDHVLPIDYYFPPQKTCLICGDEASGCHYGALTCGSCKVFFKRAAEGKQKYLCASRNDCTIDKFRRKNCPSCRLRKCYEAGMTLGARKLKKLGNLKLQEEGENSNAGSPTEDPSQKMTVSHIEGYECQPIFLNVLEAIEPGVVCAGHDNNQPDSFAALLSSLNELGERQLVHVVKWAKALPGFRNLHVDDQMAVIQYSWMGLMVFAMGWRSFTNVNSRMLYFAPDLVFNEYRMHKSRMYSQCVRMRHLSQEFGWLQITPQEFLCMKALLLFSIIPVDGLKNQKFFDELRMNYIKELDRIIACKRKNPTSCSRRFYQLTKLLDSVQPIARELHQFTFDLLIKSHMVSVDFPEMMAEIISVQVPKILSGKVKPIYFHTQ
In short: (§10)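 Adult male mice, 23–25 g, six per group, were used intact or castrated via the scrotal route under ether 5 days before the test. Castrates received 0.3 mg testosterone propionate daily. Compounds were injected daily in olive oil for nine days. Seminal vesicles were taken 24 h later, fixed in Bouin solution, dried overnight at 100 °C and weighed. Result is organ mg/body g ×100; % inhibition = [1 − treated/control] × 100.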

[21] = target: T3, Androgen receptor (Mus musculus); assay: Relative effect on seminal vesicle weight in adult and castrated mice at 100 ug dose; format: functional, tissue-based; in short: as §10
[22] = target: T2, Estrogen receptor (Mus musculus); assay: as §4; format: functional; in short: as §3; remark: listed apart in the source
[23] = target: T3, Androgen receptor (Mus musculus); assay: Relative effect on seminal vesicle weight in adult and castrated mice at 1000 ug dose; format: functional, tissue-based; in short: as §10
[24] = target: T2, Estrogen receptor (Mus musculus); assay: Inhibition of 0.4 ug estrone-stimulated uterine growth in mice at 10.0 ug subcutaneous dose; format: functional; in short: as §9
[25] = system: MCF7; assay: Effect on [3H]thymidine incorporation into MCF-7 human breast cancer cells at 1x10E-5 M; format: functional; in short: as §8
[26] = system: MCF7; assay: Effect on [3H]thymidine incorporation into MCF-7 human breast cancer cells at 1x10E-6M; format: functional; in short: as §8
[27] = target: T3, Androgen receptor (Mus musculus); assay: Inhibition of testosterone-stimulated seminal vesicle growth in castrated mice supplemented with 0.3 mg of TP at 1000.0 ug; format: functional; in short: as §10
[28] = system: MDA-MB-231; assay: Effect on [3H]-thymidine incorporation into MDA-MB 231 human breast cancer cells at 1x10E-6M; format: functional; in short: as §8
[29] = target: T2, Estrogen receptor (Mus musculus); assay: as §6; format: functional; in short: as §3; remark: listed apart in the source
[30] = target: T3, Androgen receptor (Mus musculus); assay: Inhibition of seminal vesicle weight in intact mice at 100 ug
[31] = target: T2, Estrogen receptor (Mus musculus); assay: as §7; format: functional; in short: as §3; remark: listed apart in the source
[32] = system: MCF7; assay: Effect on hormone-dependent MCF-7 human breast cancer cell proliferation at 1x10E-6M; format: functional; in short: as §5
[33] = system: MCF7; assay: Effect on [3H]-thymidine incorporation into MCF-7 human breast cancer cells at 1x10E-5 M; format: functional; in short: as §8

T2 sequence (O08537 whole entry, looked up): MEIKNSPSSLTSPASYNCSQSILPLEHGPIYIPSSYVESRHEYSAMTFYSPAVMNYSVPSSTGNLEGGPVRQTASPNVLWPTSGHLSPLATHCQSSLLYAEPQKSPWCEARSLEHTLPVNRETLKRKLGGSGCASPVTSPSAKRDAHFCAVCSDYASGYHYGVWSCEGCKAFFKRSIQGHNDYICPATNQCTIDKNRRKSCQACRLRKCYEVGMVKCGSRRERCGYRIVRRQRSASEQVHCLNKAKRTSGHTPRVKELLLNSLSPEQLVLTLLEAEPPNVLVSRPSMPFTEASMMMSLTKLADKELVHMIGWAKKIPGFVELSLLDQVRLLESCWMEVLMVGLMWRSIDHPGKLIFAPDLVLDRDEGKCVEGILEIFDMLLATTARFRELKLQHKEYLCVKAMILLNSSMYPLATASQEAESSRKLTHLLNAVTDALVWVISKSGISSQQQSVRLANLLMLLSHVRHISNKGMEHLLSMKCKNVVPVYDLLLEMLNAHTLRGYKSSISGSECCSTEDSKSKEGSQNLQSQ
T2 sequence (P19785 whole entry, looked up): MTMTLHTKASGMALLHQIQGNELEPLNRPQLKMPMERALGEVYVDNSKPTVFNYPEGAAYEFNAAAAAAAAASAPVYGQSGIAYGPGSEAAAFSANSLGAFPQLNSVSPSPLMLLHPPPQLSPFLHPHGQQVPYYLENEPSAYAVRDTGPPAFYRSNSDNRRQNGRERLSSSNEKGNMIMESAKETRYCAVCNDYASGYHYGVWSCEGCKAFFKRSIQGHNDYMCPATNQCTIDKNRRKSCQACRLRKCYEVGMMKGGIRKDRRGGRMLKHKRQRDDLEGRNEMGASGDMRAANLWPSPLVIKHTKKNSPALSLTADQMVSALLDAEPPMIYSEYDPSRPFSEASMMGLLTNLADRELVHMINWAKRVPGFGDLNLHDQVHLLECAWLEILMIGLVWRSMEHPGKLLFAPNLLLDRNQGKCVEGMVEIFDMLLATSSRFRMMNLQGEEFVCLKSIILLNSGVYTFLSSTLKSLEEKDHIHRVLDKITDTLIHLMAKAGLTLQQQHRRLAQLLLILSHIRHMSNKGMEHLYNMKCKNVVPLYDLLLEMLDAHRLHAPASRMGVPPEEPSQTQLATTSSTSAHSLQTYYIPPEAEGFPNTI

Compound: CC(=O)Oc1cc2c(cc1OC(C)=O)-c1cc3cc(OC(C)=O)c(OC(C)=O)cc3n1CC2
- RBA [1]: < 0.01
- RBA [2]: < 0.01

Compound: CCC1Cc2cc(OC(C)=O)ccc2-c2cc3ccc(OC(C)=O)cc3n21 (configuration not stated)
- Effect [3]: 11.5
- RBA [1]: 4
- Effect [4]: 15.7
- T/C [5]: 6%
- Effect [6]: 18.5
- T/C [7]: 11%
- RBA [2]: 2.5
- RBA [8]: 0.05
- Effect [9]: 48.2
- T/C [10]: 39%
- T/C [11]: 11%
- T/C [12]: 11%
- Effect [13]: 49.6
- T/C [14]: 8%
- T/C [15]: 98%
- inhibition [16]: 2.8%
- inhibition [17]: 31%
- T/C [18]: 24%
- inhibition [19]: 6.8%
- Relative seminal vesicle weight [20]: 200
- Relative seminal vesicle weight [21]: 156
- Effect [22]: 44.5
- Relative seminal vesicle weight [23]: 121
- inhibition [24]: 17.4%
- T/C [25]: 2%
- T/C [26]: 42%
- inhibition [27]: 12%
- T/C [28]: 93%
- Effect [29]: 18.5
- inhibition [30]: 21%
- Effect [31]: 40.5
- T/C [32]: 67%

Compound: CC/C(=C(\c1ccccc1)c1ccc(OCCN(C)C)cc1)c1ccccc1 [TAMOXIFEN]
- T/C [5]: 17%
- T/C [33]: 5%
- T/C [12]: 94%
- T/C [14]: 97%
- T/C [15]: 107%
- T/C [26]: 46%
- T/C [28]: 100%
- T/C [32]: 51%
